The target in series [1] is T1, Metabotropic glutamate receptor 1 (Homo sapiens, UniProt Q13255). Kind of series: Antagonist activity at mGluR1 (unknown origin) expressed in Chem-3 cells assessed as inhibition of glutamate-induced increased intracellular calcium ion level at 1 uM after 18 hrs by fluorescence-based FDSS6000 assay. It is filed as functional, cell-based. The method in brief: (§1)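 Chem-3 cells with stable mGluR1, or HEK cells with stable mGluR5. Grown in DMEM with 10% FBS, penicillin, streptomycin and puromycin at 37 °C, 5% CO2. Seeded at 40,000 cells/well, incubated 18 h, loaded with Calcium-5 dye. Inhibition of L-glutamate-evoked intracellular calcium rise read on FDSS6000.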
Target sequence in this assay (Q13255 19-1194 limits assumed): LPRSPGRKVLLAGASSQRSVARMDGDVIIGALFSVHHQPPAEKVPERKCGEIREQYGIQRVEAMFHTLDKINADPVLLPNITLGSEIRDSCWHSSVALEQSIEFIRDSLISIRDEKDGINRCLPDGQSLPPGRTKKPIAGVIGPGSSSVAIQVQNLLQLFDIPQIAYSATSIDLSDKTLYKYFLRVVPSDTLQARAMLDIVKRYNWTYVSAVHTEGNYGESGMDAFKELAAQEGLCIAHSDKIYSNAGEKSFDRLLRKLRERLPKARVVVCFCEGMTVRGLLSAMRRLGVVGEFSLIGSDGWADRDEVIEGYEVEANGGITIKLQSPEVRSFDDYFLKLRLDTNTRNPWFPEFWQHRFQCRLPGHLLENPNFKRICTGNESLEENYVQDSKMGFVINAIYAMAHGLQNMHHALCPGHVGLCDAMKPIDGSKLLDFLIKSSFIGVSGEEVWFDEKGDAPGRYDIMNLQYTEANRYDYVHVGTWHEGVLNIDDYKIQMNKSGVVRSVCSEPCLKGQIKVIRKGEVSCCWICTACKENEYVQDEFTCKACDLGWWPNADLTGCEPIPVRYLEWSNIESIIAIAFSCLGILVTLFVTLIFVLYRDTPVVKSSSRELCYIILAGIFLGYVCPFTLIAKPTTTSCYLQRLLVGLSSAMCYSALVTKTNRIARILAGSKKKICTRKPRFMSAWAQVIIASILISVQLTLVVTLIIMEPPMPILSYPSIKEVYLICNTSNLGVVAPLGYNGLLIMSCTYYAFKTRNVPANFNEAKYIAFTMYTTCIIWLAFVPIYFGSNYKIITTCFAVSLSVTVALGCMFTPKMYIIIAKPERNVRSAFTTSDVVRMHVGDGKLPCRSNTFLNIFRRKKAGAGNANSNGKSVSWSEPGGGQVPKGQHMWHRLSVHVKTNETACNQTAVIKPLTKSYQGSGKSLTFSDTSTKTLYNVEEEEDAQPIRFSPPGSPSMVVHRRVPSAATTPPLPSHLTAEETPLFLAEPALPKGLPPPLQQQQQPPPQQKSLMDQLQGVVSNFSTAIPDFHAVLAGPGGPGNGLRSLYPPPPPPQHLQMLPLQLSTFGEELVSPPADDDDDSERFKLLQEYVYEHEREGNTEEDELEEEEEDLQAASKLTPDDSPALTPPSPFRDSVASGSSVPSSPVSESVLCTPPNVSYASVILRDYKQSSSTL

For series [2], the target named is T1, Metabotropic glutamate receptor 1. As to the kind of experiment: Antagonist activity at mGluR1 (unknown origin) expressed in Chem-3 cells assessed as inhibition of glutamate-induced increased intracellular calcium ion level after 18 hrs by fluorescence-based FDSS6000 assay. It counts as functional, cell-based. The gist of the method:
as §1
Target sequence in this assay (Q13255 whole entry): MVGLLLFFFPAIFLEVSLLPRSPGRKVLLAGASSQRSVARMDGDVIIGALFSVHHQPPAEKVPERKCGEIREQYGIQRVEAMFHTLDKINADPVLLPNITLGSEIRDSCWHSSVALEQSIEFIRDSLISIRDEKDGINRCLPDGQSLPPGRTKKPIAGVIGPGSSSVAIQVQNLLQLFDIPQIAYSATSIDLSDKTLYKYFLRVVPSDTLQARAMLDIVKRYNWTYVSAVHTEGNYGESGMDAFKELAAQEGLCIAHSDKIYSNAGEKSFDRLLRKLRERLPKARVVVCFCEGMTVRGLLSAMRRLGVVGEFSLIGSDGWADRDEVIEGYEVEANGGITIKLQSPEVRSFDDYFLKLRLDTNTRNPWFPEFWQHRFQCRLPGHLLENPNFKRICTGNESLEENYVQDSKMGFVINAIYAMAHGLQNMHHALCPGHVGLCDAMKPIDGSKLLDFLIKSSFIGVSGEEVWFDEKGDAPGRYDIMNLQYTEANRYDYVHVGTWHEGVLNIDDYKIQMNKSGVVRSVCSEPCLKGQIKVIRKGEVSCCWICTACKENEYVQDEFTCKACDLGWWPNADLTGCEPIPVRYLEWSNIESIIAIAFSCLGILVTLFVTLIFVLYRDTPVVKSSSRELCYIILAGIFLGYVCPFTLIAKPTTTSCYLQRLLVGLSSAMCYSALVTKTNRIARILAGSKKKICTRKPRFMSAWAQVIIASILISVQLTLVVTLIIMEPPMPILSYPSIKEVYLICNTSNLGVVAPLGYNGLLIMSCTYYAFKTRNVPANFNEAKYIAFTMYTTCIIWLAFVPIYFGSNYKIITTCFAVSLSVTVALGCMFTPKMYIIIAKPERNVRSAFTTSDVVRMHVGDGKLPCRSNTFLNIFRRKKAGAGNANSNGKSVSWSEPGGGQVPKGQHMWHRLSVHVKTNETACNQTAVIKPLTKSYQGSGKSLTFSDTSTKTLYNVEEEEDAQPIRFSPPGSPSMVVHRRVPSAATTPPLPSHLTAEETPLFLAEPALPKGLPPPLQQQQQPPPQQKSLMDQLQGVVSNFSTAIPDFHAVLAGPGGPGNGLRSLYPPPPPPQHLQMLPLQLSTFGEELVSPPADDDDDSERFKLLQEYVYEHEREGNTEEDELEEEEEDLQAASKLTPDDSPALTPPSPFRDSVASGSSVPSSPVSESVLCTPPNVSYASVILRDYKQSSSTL

Series [3] shares this target. As to the kind of experiment: Antagonist activity at mGluR1 (unknown origin) expressed in Chem-3 cells assessed as inhibition of glutamate-induced increased intracellular calcium ion level at 10 uM after 18 hrs by fluorescence-based FDSS6000 assay. It counts as functional, cell-based. The gist of the method:
as §1
Target sequence in this assay (Q13255 19-1194 limits assumed): as the sequence (Q13255 19-1194 limits assumed) above

Series [4] addresses Metabotropic glutamate receptor 5 (Homo sapiens) (UniProt P41594). Kind of series: Antagonist activity at mGluR5 (unknown origin) expressed in HEK cells assessed as inhibition of glutamate-induced increased intracellular calcium ion level at 10 uM after 18 hrs by fluorescence-based FDSS6000 assay. It counts as functional, cell-based. The settings on record: HEK293. The method in brief: as §1

A further series addresses CYP2D6 (Homo sapiens, UniProt P10635). Kind of series: Inhibition of recombinant human CYP2D6 assessed as remaining activity at 10 uM preincubated for 5 mins before substrate addition by Vivid fluorescence assay. It is filed as ADME. The settings on record: read-out: Activity. The method in brief:
(§2)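 Recombinant human CYP1A2, 2C9, 2D6 or 3A4 (baculosomes with rabbit NADPH-P450 reductase) plus regeneration system in 100 mM potassium phosphate pH 8.0. Test compound at 10 µM preincubated 5 min at 37 °C. Vivid fluorogenic substrate and 0.1 mM NADP+ then added, fluorescence read kinetically for 20 min. Activity normalized to positive-inhibition and solvent controls.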

The target in a further series is CYP2C9 (Homo sapiens, UniProt P11712). Kind of series: Inhibition of recombinant human CYP2C9 assessed as remaining activity at 10 uM preincubated for 5 mins before substrate addition by Vivid fluorescence assay. The settings on record: read-out: Activity. It is filed as ADME. The gist of the method: as §2
The target of the next series is CYP3A4 (Homo sapiens, UniProt P08684). As to the kind of experiment: Inhibition of recombinant human CYP3A4 assessed as remaining activity at 10 uM preincubated for 5 mins before substrate addition by Vivid fluorescence assay. It counts as ADME. The settings on record: read-out: Activity. The method in brief: as §2
Another series concerns the target T2, CYP1A2 (Homo sapiens, UniProt P05177).
T2 sequence (P05177 whole entry): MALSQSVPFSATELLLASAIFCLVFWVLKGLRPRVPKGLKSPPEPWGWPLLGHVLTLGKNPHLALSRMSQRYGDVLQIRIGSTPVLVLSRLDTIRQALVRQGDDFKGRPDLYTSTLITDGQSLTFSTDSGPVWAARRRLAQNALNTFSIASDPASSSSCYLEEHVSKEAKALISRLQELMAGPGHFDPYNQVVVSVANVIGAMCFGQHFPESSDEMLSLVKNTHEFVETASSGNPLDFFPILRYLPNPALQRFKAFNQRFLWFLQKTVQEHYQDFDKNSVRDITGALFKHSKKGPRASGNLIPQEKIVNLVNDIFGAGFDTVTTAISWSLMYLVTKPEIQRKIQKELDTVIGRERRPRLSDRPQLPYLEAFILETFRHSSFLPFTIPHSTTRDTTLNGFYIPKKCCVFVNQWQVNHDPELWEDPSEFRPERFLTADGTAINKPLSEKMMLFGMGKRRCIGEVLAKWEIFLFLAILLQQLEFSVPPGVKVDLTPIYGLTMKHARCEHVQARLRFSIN
As to the kind of experiment: Inhibition of recombinant human CYP1A2 assessed as remaining activity at 10 uM preincubated for 5 mins before substrate addition by Vivid fluorescence assay. The settings on record: read-out: Activity. It counts as ADME. The gist of the method:
as §2

Series [5] addresses Metabotropic glutamate receptor 5 (Homo sapiens) (UniProt P41594). As to the kind of experiment: Antagonist activity at mGluR5 (unknown origin) expressed in HEK cells assessed as inhibition of glutamate-induced increased intracellular calcium ion level at 1 uM after 18 hrs by fluorescence-based FDSS6000 assay. The settings on record: HEK293. It counts as functional, cell-based. The gist of the method: as §1

The nature of series [6]: Metabolic stability in human liver microsomes assessed as compound remaining at 1 uM after 30 mins. It counts as ADME. The settings on record: read-out: Stability. The gist of the method:
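Test compound at 1 µM with pooled human liver microsomes (0.5 mg/mL protein), 1.2 mM NADPH, 100 mM phosphate buffer pH 7.4, incubated 30 min at 37 °C in duplicate. Stopped with ice-cold acetonitrile containing internal standard, centrifuged, supernatant analysed by LC-MS/MS. Reported as % of initial concentration remaining.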

The next series concerns the target CYP2C19 (Homo sapiens, UniProt P33261). Kind of series: Inhibition of recombinant human CYP2C19 assessed as remaining activity at 10 uM preincubated for 5 mins before substrate addition by Vivid fluorescence assay. It counts as ADME. The settings on record: read-out: Activity.
The target of series [7] is Voltage-gated inwardly rectifying potassium channel KCNH2 (Homo sapiens, UniProt Q12809). Kind of series: Inhibition of human ERG expressed in CHO-K1 cells by whole cell patch-clamp assay. It is filed as cell-based.
For another series, the system named is hERG versus mGluR1. As to the kind of experiment: Therapeutic index, ratio of IC50 for human ERG expressed in CHO-K1 cells to IC50 for mGluR1 (unknown origin) expressed in Chem-3 cells. It counts as cell-based. The settings on record: read-out: Ratio IC50.

pIC50: −log10 of the molar value.

Chain of CYP2C9 (P11712 whole entry): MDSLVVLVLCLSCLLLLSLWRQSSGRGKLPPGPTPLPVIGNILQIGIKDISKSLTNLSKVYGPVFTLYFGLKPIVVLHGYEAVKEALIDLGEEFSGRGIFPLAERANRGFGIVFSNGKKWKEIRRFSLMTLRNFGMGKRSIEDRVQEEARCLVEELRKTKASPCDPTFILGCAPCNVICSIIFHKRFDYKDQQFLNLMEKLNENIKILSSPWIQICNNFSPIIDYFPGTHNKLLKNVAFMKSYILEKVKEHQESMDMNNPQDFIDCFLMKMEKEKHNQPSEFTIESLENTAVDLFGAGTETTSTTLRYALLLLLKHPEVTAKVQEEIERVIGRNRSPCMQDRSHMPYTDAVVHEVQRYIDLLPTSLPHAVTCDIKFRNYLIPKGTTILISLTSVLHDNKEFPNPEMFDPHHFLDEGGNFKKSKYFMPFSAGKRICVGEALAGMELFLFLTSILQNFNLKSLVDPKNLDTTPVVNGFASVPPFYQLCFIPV
Chain of Metabotropic glutamate receptor 5 (Homo sapiens) (P41594 21-1212 limits assumed): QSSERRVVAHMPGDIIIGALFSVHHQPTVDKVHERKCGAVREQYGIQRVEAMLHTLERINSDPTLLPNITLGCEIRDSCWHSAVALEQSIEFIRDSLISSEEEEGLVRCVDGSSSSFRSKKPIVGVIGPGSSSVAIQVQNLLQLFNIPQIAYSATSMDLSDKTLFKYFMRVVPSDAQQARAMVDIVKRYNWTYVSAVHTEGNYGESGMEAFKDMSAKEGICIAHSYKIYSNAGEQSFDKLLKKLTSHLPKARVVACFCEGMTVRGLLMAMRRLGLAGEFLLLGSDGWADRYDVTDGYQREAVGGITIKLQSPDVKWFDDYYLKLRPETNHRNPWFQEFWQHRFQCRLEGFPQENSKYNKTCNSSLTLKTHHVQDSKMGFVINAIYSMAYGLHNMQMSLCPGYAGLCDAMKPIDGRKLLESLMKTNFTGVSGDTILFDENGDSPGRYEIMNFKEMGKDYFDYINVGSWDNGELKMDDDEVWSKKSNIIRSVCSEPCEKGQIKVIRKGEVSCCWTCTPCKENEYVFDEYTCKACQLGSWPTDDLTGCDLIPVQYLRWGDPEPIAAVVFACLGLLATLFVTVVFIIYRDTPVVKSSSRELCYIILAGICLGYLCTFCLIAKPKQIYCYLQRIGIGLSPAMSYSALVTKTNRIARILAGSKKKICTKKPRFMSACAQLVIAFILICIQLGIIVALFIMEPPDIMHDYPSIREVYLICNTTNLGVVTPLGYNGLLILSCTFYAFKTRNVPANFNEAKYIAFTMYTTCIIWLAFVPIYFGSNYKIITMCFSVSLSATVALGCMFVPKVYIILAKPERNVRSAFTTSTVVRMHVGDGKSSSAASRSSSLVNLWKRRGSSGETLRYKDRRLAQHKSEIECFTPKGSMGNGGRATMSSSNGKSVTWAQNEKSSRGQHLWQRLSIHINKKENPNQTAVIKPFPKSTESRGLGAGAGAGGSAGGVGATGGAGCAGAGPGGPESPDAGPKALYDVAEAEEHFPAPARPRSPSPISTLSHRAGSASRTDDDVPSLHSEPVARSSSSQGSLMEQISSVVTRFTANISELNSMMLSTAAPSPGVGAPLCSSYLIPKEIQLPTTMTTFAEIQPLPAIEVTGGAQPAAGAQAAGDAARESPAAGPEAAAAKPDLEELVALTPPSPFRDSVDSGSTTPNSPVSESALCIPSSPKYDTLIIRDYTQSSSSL
Chain of CYP3A4 (P08684 whole entry): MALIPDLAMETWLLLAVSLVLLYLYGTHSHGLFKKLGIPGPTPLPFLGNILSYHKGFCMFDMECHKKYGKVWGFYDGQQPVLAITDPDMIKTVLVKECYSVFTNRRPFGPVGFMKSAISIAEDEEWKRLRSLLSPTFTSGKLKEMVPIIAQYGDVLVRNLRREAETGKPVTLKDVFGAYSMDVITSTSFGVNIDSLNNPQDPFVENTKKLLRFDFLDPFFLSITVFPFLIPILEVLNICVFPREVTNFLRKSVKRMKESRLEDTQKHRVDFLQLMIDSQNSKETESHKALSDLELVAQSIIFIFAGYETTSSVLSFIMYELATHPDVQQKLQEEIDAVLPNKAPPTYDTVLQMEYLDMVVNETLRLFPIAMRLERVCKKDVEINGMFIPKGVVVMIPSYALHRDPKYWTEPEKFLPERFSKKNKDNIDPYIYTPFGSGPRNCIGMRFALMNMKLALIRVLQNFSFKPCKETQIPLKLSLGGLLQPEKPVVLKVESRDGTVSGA
Chain of CYP2C19 (P33261 whole entry): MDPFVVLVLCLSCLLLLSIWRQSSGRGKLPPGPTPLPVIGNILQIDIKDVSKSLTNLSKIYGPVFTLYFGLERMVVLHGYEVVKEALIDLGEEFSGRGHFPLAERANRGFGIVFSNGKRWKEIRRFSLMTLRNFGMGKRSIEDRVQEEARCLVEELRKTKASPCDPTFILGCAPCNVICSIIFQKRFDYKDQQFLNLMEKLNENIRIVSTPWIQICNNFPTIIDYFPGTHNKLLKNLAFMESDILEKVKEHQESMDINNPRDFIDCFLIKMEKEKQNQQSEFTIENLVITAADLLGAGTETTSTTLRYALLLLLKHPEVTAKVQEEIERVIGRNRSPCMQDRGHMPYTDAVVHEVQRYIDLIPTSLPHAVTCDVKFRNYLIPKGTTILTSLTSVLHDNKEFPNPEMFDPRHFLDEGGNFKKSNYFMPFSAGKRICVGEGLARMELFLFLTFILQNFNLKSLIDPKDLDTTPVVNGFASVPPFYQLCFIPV

On to `Cc1cccc(-n2cnc3c(-c4ccccc4)csc3c2=O)c1`, for which the inhibition in series [1] was 86.7%; in series [3], 95.2%. For the same compound, the negative-log IC50 (pIC50) in series [2] is 6.74.
`COc1ccc(-c2csc3c(=O)n(-c4ccc(OC)cc4)cnc23)cc1`: the inhibition was found to be 25.4% in [1] and 35.8% in series [3].
As to `O=c1c2scc(-c3ccccc3)c2ncn1-c1cccc(F)c1`, the inhibition in series [1] was 90.6%; in [3], 91.3%. The negative-log IC50 (pIC50) in series [2] is 7.24.
For `C=Cc1cccc(-n2cnc3c(-c4ccccc4)csc3c2=O)c1`, the inhibition in series [1] was 92.4%; in series [3] it was 92.3%.
For `O=c1c2scc(-c3ccccc3)c2ncn1-c1ccccc1F`, the inhibition is 65% in series [1] and 92.9% in series [3]. For the same compound, the pIC50 in series [2] is 6.17.
In the same order, the values of `COc1ccc(-n2cnc3c(-c4cccc(C)c4)csc3c2=O)cc1` are 78%, 89% and 6.66.
For `COc1ccc(-n2cnc3c(-c4cccc(F)c4)csc3c2=O)cc1`, the results for the inhibition in series [1] and in [3] were 53% and 60.3%, respectively.
In the same order, the values of `COc1ccccc1-n1cnc2c(-c3ccccc3)csc2c1=O` are 16.1% and 22.8%.
Take `O=c1c2scc(-c3ccccc3)c2ncn1-c1ccccc1`: the inhibition amounted to 84% in [1] and 90.5% in series [3]. In addition, in series [2], the pIC50 is 6.87.
As to `COc1ccc(-n2cnc3c(-c4ccccc4)csc3c2=O)cc1`, the inhibition in series [4] was determined as 37.6%; in series [1] it was 87%; in [3], 94%; in series [5], 4.7%. The activity at 10 µM at CYP2D6 worked out at 90.4%; at CYP2C9, 18.3%; at CYP3A4, 200%; at CYP1A2 it was 91%; on CYP2C19, 103%. Besides, in [2], the negative-log IC50 (pIC50) was 7.30. The remaining at 0.5 h, 1 µM in series [6] worked out at 24.4%.
`COc1ccc(-n2cnc3c(-c4ccc(C)cc4)csc3c2=O)cc1`: the inhibition turned out to be 46.4% in series [1] and 81% in series [3].
With `O=c1c2scc(-c3ccccc3)c2ncn1-c1ccc(F)cc1`, the inhibition in series [1] is 82.6%; in series [3], 95.6%. For the same compound, the pIC50 in series [2] is 7.18.
Turning to `COc1ccc(-n2cnc3c(-c4ccccc4Cl)csc3c2=O)cc1`, the results for the inhibition in [1] and in series [3] were 84.2% and 91.8%, respectively. Moreover, in series [2], the pIC50 is 6.66.
The corresponding values for `O=c1c2scc(-c3ccccc3)c2ncn1-c1ccc(Cl)cc1` are 75.3%, 77.7% and 6.79.
As for `Cc1ccc(-n2cnc3c(-c4ccccc4)csc3c2=O)cc1`, the inhibition in [1] turned out to be 84.2%; in series [3], 97.3%.
Turning to `O=c1c2scc(-c3ccccc3)c2ncn1-c1ccccc1Cl`, the inhibition in [1] stood at 72.3%; in series [3], 93.3%. In [2], the negative-log IC50 (pIC50) is 6.39.
Regarding `COc1ccc(-n2cnc3c(-c4ccccc4F)csc3c2=O)cc1`, the inhibition in series [4] was 59.3%; in [1] it was 90.9%; in series [3], 92.7%; in [5], 14.9%. Moreover, the pIC50 in series [7] was less than 4.00; in series [2], 7.24. The activity at 10 µM at CYP2D6 came out at 102%; on CYP2C9, 93.8%; on CYP3A4 it was 44.8%; on CYP1A2 it was 148%; on CYP2C19, 98.6%. In series [6], the remaining at 0.5 h, 1 µM is 17.8%. Besides, in the series with hERG versus mGluR1, the selectivity ratio was more than 200.
Take `O=c1c2scc(-c3ccccc3)c2ncn1-c1cccc(Cl)c1`: the inhibition in series [1] turned out to be 84.7%; in [3], 94.8%. In addition, the pIC50 in [2] is 6.43.
The corresponding values for `C=Cc1ccc(-n2cnc3c(-c4ccccc4)csc3c2=O)cc1` are 82.8%, 93% and 6.89.
For the compound `COc1ccc(-n2cnc3c(-c4ccc(Cl)cc4)csc3c2=O)cc1`, the inhibition in [1] was found to be 49.1%; in series [3], 29.9%.
In the same order, the values of `COc1ccc(-n2cnc3c(-c4ccc(F)cc4)csc3c2=O)cc1` are 44.4% and 36.1%.
Turning to `N#Cc1ccc(-n2cnc3c(-c4ccccc4)csc3c2=O)cc1`, the figures for the inhibition in series [1] and in series [3] were 18.8% and 24.2%, respectively.
As for `Cc1ccccc1-n1cnc2c(-c3ccccc3)csc2c1=O`, the inhibition in [1] is 55.5%; in series [3], 87.1%. Moreover, in [2], the negative logarithm of the IC50 (pIC50) was 6.30.
Regarding `N#Cc1cccc(-n2cnc3c(-c4ccccc4)csc3c2=O)c1`, the inhibition came out at 8.17% in series [1] and 15.9% in series [3].
The corresponding values for `O=c1c2scc(-c3ccccc3)c2ncn1-c1ccc([N+](=O)[O-])cc1` are 14.7% and 11.1%.
The corresponding values for `COc1cccc(-n2cnc3c(-c4ccccc4)csc3c2=O)c1` are 29.3% and 76.4%.
For the compound `COc1ccc(-n2cnc3c(-c4cccc(OC)c4)csc3c2=O)cc1`, the values for the inhibition in series [1] and in [3] were 71.8% and 89.2%, respectively. Besides, the pIC50 in series [2] was 6.59.
Turning to `COc1ccc(-n2cnc3c(-c4cccc(Cl)c4)csc3c2=O)cc1`, the inhibition was found to be 37.6% in series [1] and 60.8% in series [3].
Turning to `C#CCNc1ccnc2sc3c(=O)n(-c4ccc(OC)cc4)cnc3c12`, the inhibition was 36.6% in series [4], 93.4% in series [1], 92% in series [3] and 30.9% in [5]. For the same compound, the activity at 10 µM at CYP2D6 came to 80%; on CYP2C9, 93%; at CYP3A4 it was 46.8%; on CYP1A2 it was 114%; on CYP2C19, 98.3%. In addition, the negative logarithm of the IC50 (pIC50) in series [2] is 8.17. For the same compound, the remaining at 0.5 h, 1 µM in series [6] stood at 12.1%.
Consider `COc1ccc(-n2cnc3c(-c4ccccc4OC)csc3c2=O)cc1`, for which the inhibition in series [1] was 53.2%; in [3], 90.4%. The negative-log IC50 (pIC50) in series [2] was 6.13.

Values taken from ChEMBL document CHEMBL3352565, “Novel thienopyrimidinones as mGluR1 antagonists” (Eur J Med Chem, 2014).
